Assay results: ChEMBL document CHEMBL2440012, “Design, synthesis and anticonvulsant properties of new N-Mannich bases derived from 3-phenylpyrrolidine-2,5-diones” (Bioorg Med Chem, 2013)
Calls of active or inactive are those of the source. No cut-off for these calls is given here.

Assays:
Mus musculus [1] = experiment: Anticonvulsant activity in ip dosed albino CF1 mouse assessed as protection against maximal electroshock-induced seizures in half or more animals measured after 4 hrs; type: functional; details: read-out: MED
Method in brief: (§1)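 Male CF-1 mice given ip suspension in 0.5% methylcellulose/water at 30, 100 and 300 mg/kg; MES, scPTZ (pentylenetetrazole 85 mg/kg sc, CD97 dose for clonic seizures ≥5 s) and rotarod (inability to hold balance 1 min in each of three trials) assessed at 0.5 and 4 h; value is minimum dose active in half or more animals.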

Mus musculus [2] = experiment: Anticonvulsant activity in albino CF1 mouse assessed as assessed as protection against 6 Hz psychomotor seizure at 100 mg/kg, ip after 4 hrs by minimal clonic seizure test; type: functional; details: route intraperitoneal
Method in brief: (§2)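 Male CF-1 mice, groups of four, dosed ip in 0.5% methylcellulose/water suspension, then challenged by 6-Hz corneal stimulation at 32 mA (0.2 ms pulses, 3 s, constant current) at 0.25, 0.5, 1, 2 or 4 h; count of mice out of four protected from stunned posture/clonic seizure.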

Mus musculus [3] = experiment: Anticonvulsant activity in albino CF1 mouse assessed as protection against subcutaneous pentylenetetrazole-induced convulsion at 300 mg/kg, ip measured after 0.5 hrs; type: functional, organism-based; set-up: dose 300 mg/kg; method in brief: as §1
Mus musculus [4] = experiment: Anticonvulsant activity in ip dosed albino CF1 mouse assessed as protection against maximal electroshock-induced seizures in half or more animals measured after 0.5 hr; type: functional; details: read-out: MED; method in brief: as §1
Mus musculus [5] = experiment: Anticonvulsant activity in albino CF1 mouse assessed as assessed as protection against 6 Hz psychomotor seizure at 100 mg/kg, ip after 0.5 hr by minimal clonic seizure test; type: functional; details: route intraperitoneal; method in brief: as §2
Mus musculus [6] = experiment: Neurotoxicity in albino CF1 mouse assessed as minimum motor impairment at 300 mg/kg, ip measured after 0.5 hr by rotorod test; type: toxicity, organism-based; set-up: dose 300 mg/kg, route intraperitoneal; details: in vivo; method in brief: as §1
Mus musculus [7] = experiment: Anticonvulsant activity in albino CF1 mouse assessed as protection against subcutaneous pentylenetetrazole-induced convulsion at 300 mg/kg, ip measured after 4 hrs; type: functional, organism-based; set-up: dose 300 mg/kg; method in brief: as §1
Mus musculus [8] = experiment: Anticonvulsant activity in albino CF1 mouse assessed as assessed as protection against 6 Hz psychomotor seizure at 100 mg/kg, ip after 1 hr by minimal clonic seizure test; type: functional; details: route intraperitoneal; method in brief: as §2
Mus musculus [9] = experiment: Anticonvulsant activity in albino CF1 mouse assessed as assessed as protection against 6 Hz psychomotor seizure at 100 mg/kg, ip after 2 hrs by minimal clonic seizure test; type: functional; details: route intraperitoneal; method in brief: as §2
Mus musculus [10] = experiment: Anticonvulsant activity in albino CF1 mouse assessed as assessed as protection against 6 Hz psychomotor seizure at 100 mg/kg, ip after 0.25 hr by minimal clonic seizure test; type: functional; details: route intraperitoneal; method in brief: as §2
Mus musculus [11] = experiment: Neurotoxicity in albino CF1 mouse assessed as minimum motor impairment at 300 mg/kg, ip measured after 4 hrs by rotorod test; type: toxicity, organism-based; set-up: dose 300 mg/kg, route intraperitoneal; details: in vivo; method in brief: as §1
Rattus norvegicus [12] = experiment: Anticonvulsant activity in albino Sprague-Dawley rat assessed as protection against maximal electroshock-induced seizures at 30 mg/kg, po measured after 4 hrs; type: functional
Method in brief: (§3)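 Male Sprague-Dawley rats, four per group, dosed p.o. at 30 mg/kg in 0.5% methylcellulose/water suspension; MES test at 0.25, 0.5, 1, 2 and 4 h, motor impairment examined in parallel; number of rats out of four protected.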

Rattus norvegicus [13] = experiment: Anticonvulsant activity in albino Sprague-Dawley rat assessed as protection against maximal electroshock-induced seizures at 30 mg/kg, po measured after 1 hr; type: functional; method in brief: as §3
Rattus norvegicus [14] = experiment: Anticonvulsant activity in albino Sprague-Dawley rat assessed as protection against maximal electroshock-induced seizures at 30 mg/kg, po measured after 0.5 hr; type: functional; method in brief: as §3
Mus musculus [15] = experiment: Toxicity in albino CF1 mouse assessed as diarrhea at 300 mg/kg, ip measured after 4 hrs by rotorod test; type: organism-based; set-up: dose 300 mg/kg, route intraperitoneal; details: in vivo
Rattus norvegicus [16] = experiment: Anticonvulsant activity in albino Sprague-Dawley rat assessed as protection against maximal electroshock-induced seizures at 30 mg/kg, po measured after 2 hrs; type: functional; method in brief: as §3
Mus musculus [17] = experiment: Anticonvulsant activity in albino CF1 mouse assessed as protection against maximal electroshock-induced seizures at 300 mg/kg, ip measured after 0.5 hr; type: functional, organism-based; set-up: dose 300 mg/kg; method in brief: as §1
Rattus norvegicus [18] = experiment: Anticonvulsant activity in albino Sprague-Dawley rat assessed as protection against maximal electroshock-induced seizures at 30 mg/kg, po measured after 0.25 hr; type: functional; method in brief: as §3
Mus musculus [19] = experiment: Anticonvulsant activity in albino CF1 mouse assessed as protection against maximal electroshock-induced seizures at 300 mg/kg, ip measured after 4 hrs; type: functional, organism-based; set-up: dose 300 mg/kg; method in brief: as §1
Mus musculus [20] = experiment: Anticonvulsant activity against 6 Hz psychomotor seizure in ip dosed albino CF1 mouse by minimal clonic seizure test; type: functional
Mus musculus [21] = experiment: Anticonvulsant activity against 6 Hz psychomotor seizure in ip dosed albino CF1 mouse assessed as time to peak effect by minimal clonic seizure test; type: functional
Mus musculus [22] = experiment: Neurotoxicity in ip dosed albino CF1 mouse assessed as time to peak effect by rotorod test; type: toxicity, organism-based; details: in vivo
Rattus norvegicus [23] = experiment: Anticonvulsant activity in po dosed albino Sprague-Dawley rat assessed as protection against maximal electroshock-induced seizures; type: functional
Mus musculus [24] = experiment: Anticonvulsant activity in ip dosed albino CF1 mouse assessed as protection against subcutaneous pentylenetetrazole-induced convulsion in half or more animals measured after 0.5 hr; type: functional; details: albino CF1, 0.5 h, read-out: MED; method in brief: as §1
[25] = Neurotoxicity in po dosed albino Sprague-Dawley rat assessed as minimum motor impairment by rotorod test; type: toxicity, organism-based; details: in vivo
Rattus norvegicus [26] = experiment: Protection index, ratio of TD50 for neurotoxicity in po dosed albino Sprague-Dawley rat by rotorod test to ED50 for anticonvulsant activity in po dosed albino Sprague-Dawley rat by scPTZ test; type: functional
Method in brief: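 Male Sprague-Dawley rats, compound suspended in 0.5% methylcellulose/water and given orally; tested at the time of peak effect. scPTZ: 70 mg/kg pentylenetetrazole sc; the end-point is clonic seizures lasting at least 5 s. Rotarod: motor impairment is failure to keep balance for 1 min in each of three trials. Groups of at least eight rats received several doses until at least three points fell within 10–90% effect. ED50, TD50 and 95% confidence intervals were derived by regression; PI = TD50/ED50.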

Rattus norvegicus [27] = experiment: Neurotoxicity in po dosed albino Sprague-Dawley rat assessed as time to peak effect by rotorod test; type: toxicity, organism-based; details: in vivo
Rattus norvegicus [28] = experiment: Anticonvulsant activity against […] subcutaneous pentylenetetrazole-induced convulsion in po dosed albino Sprague-Dawley rat assessed as time to peak effect; type: functional
Rattus norvegicus [29] = experiment: Anticonvulsant activity against maximal electroshock-induced seizures in po dosed albino Sprague-Dawley rat assessed as time to peak effect; type: functional
Mus musculus [30] = experiment: Anticonvulsant activity in ip dosed albino CF1 mouse assessed as protection against subcutaneous pentylenetetrazole-induced convulsion in half or more animals measured after 4 hrs; type: functional; details: albino CF1, 4 h, read-out: MED; method in brief: as §1
Mus musculus [31] = experiment: Neurotoxicity in ip dosed albino CF1 mouse assessed as minimum motor impairment in half or more animals measured after 4 hrs by rotorod test; type: toxicity, organism-based; details: in vivo; method in brief: as §1
Rattus norvegicus [32] = experiment: Anticonvulsant activity in po dosed albino Sprague-Dawley rat assessed as protection against subcutaneous pentylenetetrazole-induced convulsion; type: functional
Mus musculus [33] = experiment: Neurotoxicity in ip dosed albino CF1 mouse assessed as minimum motor impairment in half or more animals measured after 0.5 hrs by rotorod test; type: toxicity, organism-based; details: in vivo; method in brief: as §1
Rattus norvegicus [34] = experiment: Protection index, ratio of TD50 for neurotoxicity in po dosed albino Sprague-Dawley rat by rotorod test to ED50 for anticonvulsant activity in po dosed albino Sprague-Dawley rat by MES test; type: functional

## O=C1CC(c2ccccc2)C(=O)N1CN1CCC(Cc2ccccc2)CC1 (racemic)
Mus musculus [1]
  minimal effective dose: 300 mg/kg
Mus musculus [2]
  Activity: 0%
Mus musculus [3]
  Activity: inactive
Mus musculus [4]
  minimal effective dose: 100 mg/kg
Mus musculus [5]
  Activity: 0%
Mus musculus [6]
  Activity: Non-toxic
Mus musculus [7]
  Activity: inactive
Mus musculus [8]
  Activity: 25%
Mus musculus [9]
  Activity: 25%
Mus musculus [10]
  Activity: 0%
Mus musculus [11]
  Activity: Non-toxic

## O=C1CC(c2ccccc2Cl)C(=O)N1CN1CCN(c2ncccn2)CC1 (racemic)
Mus musculus [1]
  minimal effective dose: 100 mg/kg
Mus musculus [3]
  Activity: inactive
Rattus norvegicus [12]
  Activity: inactive
Rattus norvegicus [13]
  Activity: inactive
Rattus norvegicus [14]
  Activity: inactive
Mus musculus [6]
  Activity: Non-toxic
Mus musculus [7]
  Activity: inactive
Mus musculus [15]
  MED: 300 mg/kg
Rattus norvegicus [16]
  Activity: inactive
Mus musculus [17]
  Activity: inactive
Rattus norvegicus [18]
  Activity: inactive

## O=C1CC(c2ccccc2)C(=O)N1CN1CCN(c2ncccn2)CC1 (racemic)
Mus musculus [2]
  Activity: 0%
Mus musculus [3]
  Activity: inactive
Mus musculus [19]
  Activity: inactive
Rattus norvegicus [12]
  Activity: inactive
Rattus norvegicus [13]
  Activity: inactive
Rattus norvegicus [14]
  Activity: inactive
Mus musculus [20]
  ED50: 103 mg/kg
Mus musculus [5]
  Activity: 50%
Mus musculus [21]
  Time: 1 h
Mus musculus [6]
  Activity: Non-toxic
Mus musculus [7]
  Activity: inactive
Rattus norvegicus [16]
  Activity: inactive
Mus musculus [8]
  Activity: 50%
Mus musculus [17]
  Activity: inactive
Mus musculus [9]
  Activity: 50%
Mus musculus [10]
  Activity: 75%
Mus musculus [11]
  Activity: Non-toxic
Mus musculus [22]
  Time: 1 h
Rattus norvegicus [18]
  Activity: inactive

## CCC1(C)CC(=O)NC1=O (stereo not given) [ETHOSUXIMIDE]
Rattus norvegicus [23]
  ED50: > 500 mg/kg
Mus musculus [19]
  Activity: inactive
Mus musculus [24]
  minimal effective dose: 100 mg/kg
Mus musculus [6]
  Activity: Non-toxic
[25]
  TD50: > 500 mg/kg
Rattus norvegicus [26]
  Ratio TD50/ED50: >2.99
Rattus norvegicus [27]
  Time: 1 h
Rattus norvegicus [28]
  Time: 1 h
Mus musculus [17]
  Activity: inactive
Rattus norvegicus [29]
  Time: 1 h
Mus musculus [11]
  Activity: Non-toxic
Mus musculus [30]
  minimal effective dose: 300 mg/kg

## O=C1NC(=O)C(c2ccccc2)(c2ccccc2)N1 [PHENYTOIN]
Mus musculus [1]
  minimal effective dose: 30 mg/kg
Mus musculus [3]
  Activity: inactive
Mus musculus [31]
  MED: 100 mg/kg
Rattus norvegicus [12]
  Activity: 75%
Rattus norvegicus [13]
  Activity: 75%
Mus musculus [4]
  minimal effective dose: 30 mg/kg
Rattus norvegicus [14]
  Activity: 100%
Rattus norvegicus [32]
  ED50: > 500 mg/kg
Mus musculus [33]
  MED: 100 mg/kg
[25]
  TD50: > 100 mg/kg
Mus musculus [7]
  Activity: inactive
Rattus norvegicus [27]
  Time: 1 h
Rattus norvegicus [34]
  Ratio TD50/ED50: >3.6
Rattus norvegicus [28]
  Time: 1 h
Rattus norvegicus [16]
  Activity: 75%
Rattus norvegicus [29]
  Time: 1 h
Rattus norvegicus [18]
  Activity: 25%
